Results published in ChEMBL document CHEMBL2406928, “Discovery of novel insulin-like growth factor-1 receptor inhibitors with unique time-dependent binding kinetics” (ACS Med Chem Lett, 2013).
Each block holds one compound with its values, some of them ahead of it. The source made the active and inactive calls. The rule behind the calls is not given here.

Tests used:
[1] = Aqueous solubility of the compound; assay type: physicochemical; conditions: buffer
[2] = Plasma concentration in CD1 mouse at 2.5 mg/kg, po measured at 8 hrs; assay type: ADME, organism-based; design: dose 2.5 mg/kg, route oral
Mus musculus [3] = assay: In vivo inhibition of IR phosphorylation in human GEO cells xenografted in nu/nu CD1 mouse at 2 mg/kg, po measured up to 48 hrs relative to control; assay type: functional
Method in brief: (§1)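 Single oral dose of 2 mg/kg to mice bearing GEO colon cancer xenografts (IGF-1R/IGF-II autocrine loop). Phosphorylation of IGF-1R and of IR in tumors followed over time up to 48 h after dosing, expressed as inhibition versus control.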

[4] = Oral bioavailability in CD1 mouse at 2.5 mg/kg; assay type: ADME, organism-based; conditions: plasma
[5] = Volume of distribution at steady state in CD1 mouse at 5 mg/kg, iv; assay type: ADME, organism-based; design: dose 5 mg/kg, route intravenous; conditions: in vivo, read-out: Vdss
[6] = Tmax in CD1 mouse at 2.5 mg/kg, po; assay type: ADME, organism-based; design: dose 2.5 mg/kg, route oral; conditions: in vivo
[7] = Plasma concentration in CD1 mouse at 2.5 mg/kg, po measured at 24 hrs; assay type: ADME, organism-based; design: dose 2.5 mg/kg, route oral
[8] = Cmax in CD1 mouse at 2.5 mg/kg, po; assay type: ADME, organism-based; design: dose 2.5 mg/kg, route oral; conditions: in vivo
[9] = Clearance in CD1 mouse at 5 mg/kg, iv; assay type: ADME, organism-based; design: dose 5 mg/kg, route intravenous; conditions: in vivo
[10] = Antitumor activity against human GEO cells xenografted in nu/nu CD1 mouse assessed as tumor growth inhibition at 2 mg/kg, po q7d administered for 14 days measured twice per week relative to vehicle-treated control; conditions: 336 h, read-out: TGI
Mus musculus [11] = assay: In vivo inhibition of IGF-1R phosphorylation in human GEO cells xenografted in nu/nu CD1 mouse at 2 mg/kg, po measured up to 48 hrs relative to control; assay type: functional; method in brief: as §1
GEO = assay: (§2) Antitumor activity against human GEO cells xenografted in nu/nu CD1 mouse assessed as tumor growth inhibition administered as intermittent dosing regimen relative to vehicle-treated control; assay type: functional
[12] = Oral bioavailability in CD1 mouse at 5 mg/kg; assay type: ADME, organism-based; conditions: plasma
[13] = Antitumor activity against human GEO cells xenografted in nu/nu CD1 mouse assessed as tumor growth inhibition at 5 mg/kg, po qd administered for 14 days measured twice per week relative to vehicle-treated control; assay type: functional; conditions: 336 h, read-out: TGI
Method in brief: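 GEO human colon cancer xenografts in mice; oral dosing at 5 mg/kg once daily, days 1–14. Tumor volumes expressed as mean percentage of initial volume ± SE; TGI calculated relative to vehicle-treated group.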

[14] = Plasma concentration in CD1 mouse at 5 mg/kg, po measured at 8 hrs; assay type: ADME, organism-based; design: dose 5 mg/kg, route oral
[15] = Cmax in CD1 mouse at 5 mg/kg, po; assay type: ADME, organism-based; design: dose 5 mg/kg, route oral; conditions: in vivo
[16] = Tmax in CD1 mouse at 5 mg/kg, po; assay type: ADME, organism-based; design: dose 5 mg/kg, route oral; conditions: in vivo
[17] = Volume of distribution at steady state in CD1 mouse at 0.5 mg/kg, iv; assay type: ADME, organism-based; design: dose 0.5 mg/kg, route intravenous; conditions: in vivo, read-out: Vdss
[18] = Plasma concentration in CD1 mouse at 5 mg/kg, po measured at 24 hrs; assay type: ADME, organism-based; design: dose 5 mg/kg, route oral
[19] = Clearance in CD1 mouse at 0.5 mg/kg, iv; assay type: ADME, organism-based; design: dose 0.5 mg/kg, route intravenous; conditions: in vivo
[20] = as §2; assay type: functional
[21] = molecular target: Insulin-like growth factor 1 receptor (Homo sapiens) (UniProt P08069)
Sequence of Insulin-like growth factor 1 receptor (Homo sapiens) (P08069 31-736 limits assumed): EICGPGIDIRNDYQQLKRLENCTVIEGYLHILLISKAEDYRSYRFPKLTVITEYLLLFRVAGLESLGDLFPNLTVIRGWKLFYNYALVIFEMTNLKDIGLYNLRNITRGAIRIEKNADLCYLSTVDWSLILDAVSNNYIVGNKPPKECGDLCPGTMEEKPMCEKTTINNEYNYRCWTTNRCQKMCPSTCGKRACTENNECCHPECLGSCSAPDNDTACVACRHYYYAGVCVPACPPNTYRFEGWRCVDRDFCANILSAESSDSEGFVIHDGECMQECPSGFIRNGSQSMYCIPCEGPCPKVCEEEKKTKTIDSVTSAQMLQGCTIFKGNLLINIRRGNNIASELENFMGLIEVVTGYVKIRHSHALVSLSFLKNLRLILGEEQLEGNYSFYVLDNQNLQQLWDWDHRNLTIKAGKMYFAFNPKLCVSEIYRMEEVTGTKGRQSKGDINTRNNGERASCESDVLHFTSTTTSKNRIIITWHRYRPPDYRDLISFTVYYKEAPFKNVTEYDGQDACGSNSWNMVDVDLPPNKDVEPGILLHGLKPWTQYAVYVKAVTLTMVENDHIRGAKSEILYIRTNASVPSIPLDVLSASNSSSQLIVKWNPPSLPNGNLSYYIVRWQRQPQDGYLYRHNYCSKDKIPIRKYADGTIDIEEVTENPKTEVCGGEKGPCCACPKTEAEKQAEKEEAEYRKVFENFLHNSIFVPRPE
Sequence of Insulin-like growth factor 1 receptor (Homo sapiens) (P08069 741-1367 limits assumed): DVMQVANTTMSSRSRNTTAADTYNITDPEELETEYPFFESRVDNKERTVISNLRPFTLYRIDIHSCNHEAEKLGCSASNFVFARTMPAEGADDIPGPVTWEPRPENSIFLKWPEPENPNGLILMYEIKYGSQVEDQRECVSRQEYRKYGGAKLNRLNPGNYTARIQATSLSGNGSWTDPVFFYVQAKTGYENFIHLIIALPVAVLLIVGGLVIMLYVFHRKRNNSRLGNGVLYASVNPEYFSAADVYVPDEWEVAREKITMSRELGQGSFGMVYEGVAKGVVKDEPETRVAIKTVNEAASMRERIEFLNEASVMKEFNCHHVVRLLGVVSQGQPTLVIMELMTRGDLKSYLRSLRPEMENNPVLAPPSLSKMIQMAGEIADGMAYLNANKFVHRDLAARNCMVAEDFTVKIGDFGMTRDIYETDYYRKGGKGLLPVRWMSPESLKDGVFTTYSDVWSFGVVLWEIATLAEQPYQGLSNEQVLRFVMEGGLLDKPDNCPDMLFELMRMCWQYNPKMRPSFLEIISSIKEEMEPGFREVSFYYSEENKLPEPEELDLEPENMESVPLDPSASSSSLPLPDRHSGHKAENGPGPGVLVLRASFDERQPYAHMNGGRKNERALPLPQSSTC

solubility [1]: soluble
concentration at 8 h [2]: 320 nM
bioavailability [4]: 63%
Vd [5]: 1.5 L/kg
Tmax [6]: 30 min
concentration at 24 h [7]: < 30 nM
Cmax [8]: 2200 nM
clearance [9]: 5 mL/min/kg
SMILES: CCOc1cc(-c2ccccc2)nc2cc(-c3nc([C@H]4C[C@@](C)(O)C4)n4ccnc(N)c34)ccc12
inhibition in vivo at 2 mg/kg (Mus musculus [3]): 80%
inhibition in vivo at 2 mg/kg [10]: 66%
inhibition in vivo at 2 mg/kg (Mus musculus [11]): 80%
TGI (GEO): Active

bioavailability [12]: 74%
concentration at 8 h [14]: 280 nM
Cmax [15]: 3.2 µM
Tmax [16]: 30 min
Vd [17]: 2.4 L/kg
concentration at 24 h [18]: < 30 nM
clearance [19]: 17 mL/min/kg
SMILES: COc1cc(-c2ccccc2)nc2cc(-c3nc([C@H]4C[C@@](C)(O)C4)n4ccnc(N)c34)ccc12
inhibition in vivo at 5 mg/kg [13]: 64%
TGI [20]: <50%

T1/2 [21]: 12 min
SMILES: C[C@]1(O)C[C@@H](c2nc(-c3ccc4ccc(-c5ccccc5)nc4c3)c3c(N)nccn32)C1
